Structures are written as SMILES. Where only a bound is given, the exact number is not on record here.

The values that follow come from ChEMBL document CHEMBL1158960, “Constituents of leguminous plants, XIII. New triterpenoid saponins from Wistaria brachybotrys” (J Nat Prod, 1991).

Type in all cases: cell-based
The subject of data set [1] is Raji. Briefly: Inhibition of 12-O-tetradecanoylphorbol-13-acetate-induced EBV-early antigen activation in human Raji cells at 1000 molar ratio after 48 hrs relative to TPA. On the set-up: scale not given: the % may be the effect or the level left. To be noted: human gammaherpesvirus 4. The method, boiled down: (§1)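 EBV-EA activation induced in Raji cells by TPA (20 ng = 32 pmol); test triterpenoid dosed as mol ratio to TPA. Results expressed relative to positive control set at 100%, averages of three determinations ± SD.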

Data set [2] has as its system Raji. Briefly: Inhibition of 12-O-tetradecanoylphorbol-13-acetate-induced EBV-early antigen activation in human Raji cells at 500 molar ratio after 48 hrs relative to TPA. The settings on record: human gammaherpesvirus 4. The method, boiled down:
as §1

Data set [3] concerns Raji. Briefly: Inhibition of 12-O-tetradecanoylphorbol-13-acetate-induced EBV-early antigen activation in human Raji cells at 100 molar ratio after 48 hrs relative to TPA. On the set-up: scale not given: the % may be the effect or the level left. The settings on record: human gammaherpesvirus 4. The method in brief:
as §1

The subject of data set [4] is Raji. Briefly: Inhibition of 12-O-tetradecanoylphorbol-13-acetate-induced EBV-early antigen activation in human Raji cells at 10 molar ratio after 48 hrs relative to TPA. The settings on record: human gammaherpesvirus 4. On the set-up: scale not given: the % may be the effect or the level left. The method, boiled down:
as §1

Data set [5] can be described thus: Cytotoxicity against human Raji cells assessed as cell viability at 1000 molar ratio. The settings on record: read-out: Activity. The method, boiled down: (§2)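 Raji cells exposed to TPA (20 ng = 32 pmol) together with test triterpenoid, dosed as mol ratio to TPA; viability of Raji cells recorded alongside EBV-EA assay, given as percentage.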
A short description of data set [6]: Cytotoxicity against human Raji cells assessed as cell viability at 500 molar ratio. The settings on record: read-out: Activity. The method in brief:
as §2

Data set [7] is described as follows: Cytotoxicity against human Raji cells assessed as cell viability at 100 molar ratio. The settings on record: read-out: Activity. The method in brief:
as §2

A short description of data set [8]: Cytotoxicity against human Raji cells assessed as cell viability at 10 molar ratio. The settings on record: read-out: Activity. The method, boiled down: as §2

On to `COC(=O)[C@H]1O[C@@H](O[C@H]2CC[C@@]3(C)[C@@H](CC[C@]4(C)[C@@H]3CC=C3[C@@H]5CC(C)(C)CC(=O)[C@]5(C)CC[C@]34C)[C@@]2(C)CO)[C@H](O[C@@H]2O[C@H](CO)[C@H](O)[C@H](O)[C@H]2O[C@@H]2O[C@@H](C)[C@H](O)[C@@H](O)[C@H]2O)[C@@H](O)[C@@H]1O` [DEHYDROSOYASAPONIN I], for which the Activity was found to be 50.3% in the data set with Raji [1], 88.5% in the data set with Raji [3] and 100% in the data set on Raji [4]. Besides, the EBV-EA activation remaining (% of TPA control) in the data set with Raji [2] is 67.8%. In addition, the viability at 1000 molar ratio in data set [5] came to 60%. Besides, the viability at 500 molar ratio in data set [6] is above 80%. In data set [7], the viability at 100 molar ratio was above 80%. Besides, the viability at 10 molar ratio in data set [8] was above 80%.

Take `CC1(C)CC(=O)[C@]2(C)CC[C@]3(C)C(=CC[C@@H]4[C@@]5(C)CC[C@H](O)[C@](C)(CO)[C@@H]5CC[C@]43C)[C@@H]2C1` [SOYASAPOGENOL E]: the Activity with Raji [1] was determined as 0%; with Raji [3], 43.9%; in the data set with Raji [4], 89.5%. Further, the EBV-EA activation remaining (% of TPA control) with Raji [2] turned out to be 0%. Besides, in data set [5], the viability at 1000 molar ratio was above 80%. For the same molecule, the viability at 500 molar ratio in data set [6] is above 80%. The viability at 100 molar ratio in data set [7] is above 80%. Besides, the viability at 10 molar ratio in data set [8] was above 80%.

On to `COC(=O)[C@H]1O[C@@H](O[C@H]2CC[C@@]3(C)[C@@H](CC[C@]4(C)[C@@H]3CC=C3[C@@H]5CC(C)(C)CC(=O)[C@]5(C)CC[C@]34C)[C@@]2(C)CO)[C@H](O[C@@H]2OC[C@@H](O)[C@H](O)[C@H]2O[C@@H]2O[C@@H](C)[C@H](O)[C@@H](O)[C@H]2O)[C@@H](O)[C@@H]1O` [WISTARIASAPONIN D], for which the Activity with Raji [1] worked out at 0%; in the data set with Raji [3], 86.1%; in the data set on Raji [4], 92.8%. In addition, in the data set on Raji [2], the EBV-EA activation remaining (% of TPA control) came out at 51%. The viability at 1000 molar ratio in data set [5] was found to be 10%. Also, in data set [6], the viability at 500 molar ratio was above 80%. In data set [7], the viability at 100 molar ratio is above 80%. For the same molecule, the viability at 10 molar ratio in data set [8] is above 80%.

Consider `COC(=O)[C@H]1O[C@@H](O[C@H]2CC[C@@]3(C)[C@@H](CC[C@]4(C)[C@@H]3CC=C3[C@@H]5C[C@@](C)(C(=O)OC)C[C@@H](OC(C)=O)[C@]5(C)CC[C@]34C)[C@@]2(C)CO)[C@H](O[C@@H]2OC[C@@H](O)[C@H](O)[C@H]2O[C@@H]2O[C@@H](C)[C@H](O)[C@@H](O)[C@H]2O)[C@@H](O)[C@@H]1O` [WISTARIASAPONIN G], for which, in the data set with Raji [2], the EBV-EA activation remaining (% of TPA control) is 15.4%. In addition, the Activity with Raji [3] is 62.6%; with Raji [4] it was 79.7%. Also, the viability at 1000 molar ratio in data set [5] turned out to be 0%. The viability at 500 molar ratio in data set [6] was found to be 10%. Besides, the viability at 100 molar ratio in data set [7] was above 80%. The viability at 10 molar ratio in data set [8] was above 80%.
